Source: ChEMBL document CHEMBL3526142, “Biotransformation of a novel antimitotic agent, I-387, by mouse, rat, dog, monkey, and human liver microsomes and in vivo pharmacokinetics in mice” (Drug Metab Dispos, 2011)

Experiments:
[1] = Metabolic stability in monkey liver microsomes assessed as half life during phase 1 at 0.5 uM by LC-MS/MS analysis in presence of 3 mM NADPH and absence of UDPGA; format: ADME, Macaca mulatta; details: rhesus monkey, read-out: alphat1/2
Outline: (§1)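 Pooled liver microsomes at 1 mg/ml protein with 3 mM NADPH, 0.5 μM substrate in 65 mM potassium phosphate pH 7.4, 1% methanol, 37°C. Incubations stopped at 10, 20, 30, 60 and 90 min with ice-cold acetonitrile plus internal standard, then LC-MS/MS of parent remaining relative to time 0. Half-life from a two-parameter single exponential decay fit; n = 2 to 3.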

Liver microsome [2] = test: Drug metabolism in dog liver microsomes assessed as (3-(1H-indol-2-yl)phenyl)(3,4,5-trimethoxyphenyl)methanol formation at 0.5 uM after 2 hrs by LC-MS/MS analysis in presence of 3 mM NADPH; format: ADME, Canis lupus familiaris
Outline: (§2)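 Pooled liver microsomes (1 mg/ml protein) incubated with 0.5 µM substrate and 3 mM NADPH in 65 mM potassium phosphate, pH 7.4, 1% methanol, at 37°C for 2 h. Stopped with ice-cold acetonitrile containing internal standard, centrifuged. Supernatant analysed by LC-MS/MS on a C18 column, 15-min gradient, with product ion scans for metabolite identification.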

[3] = Tmax in ICR mouse at 15 mg/kg, ip by LC-MS/MS analysis; format: ADME, organism-based; design: dose 15 mg/kg, route intraperitoneal; details: in vivo
Outline: (§3)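 Male ICR mice (20–25 g) given the compound intraperitoneally or by gavage in 10% DMSO/PEG300. Three to four mice were sacrificed per time point and plasma collected from the vena cava. Plasma was precipitated with acetonitrile containing internal standard and analysed by LC-MS/MS. Noncompartmental analysis of mean concentration-time data: terminal t1/2 = ln2/λz; Tmax by inspection; n = 3/dose group.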

[4] = Terminal half life in ICR mouse at 1 mg/kg, po via gavage by LC-MS/MS analysis; format: ADME, organism-based; design: dose 1 mg/kg, route oral; details: in vivo, read-out: beta t1/2 (converted); outline: as §3
[5] = Tmax in ICR mouse at 1 mg/kg, ip by LC-MS/MS analysis; format: ADME, organism-based; design: dose 1 mg/kg, route intraperitoneal; details: in vivo; outline: as §3
[6] = Cmax in ICR mouse at 1 mg/kg, ip by LC-MS/MS analysis; format: ADME, organism-based; design: dose 1 mg/kg, route intraperitoneal; details: in vivo
Outline: (§4)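 Male ICR mice (5–6 weeks, 20–25 g), single doses of 1, 5 or 15 mg/kg in 10% DMSO/PEG300, given iv by tail vein, ip, or orally by gavage. Three to four mice per time point, euthanized under isoflurane, blood drawn from posterior vena cava. Plasma protein precipitated with acetonitrile containing internal standard, then LC-MS/MS (MRM m/z 388.2→192). Noncompartmental analysis of mean concentration-time data, AUCinf by trapezoidal rule with extrapolation, CL = dose/AUCinf, Cmax read from the curve. F = (AUCnon-iv × dose iv)/(AUCiv × dose non-iv). n = 3 per dose group.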

[7] = Cmax in ICR mouse at 1 mg/kg, iv by LC-MS/MS analysis; format: ADME, organism-based; design: dose 1 mg/kg, route intravenous; details: in vivo; outline: as §4
[8] = Mean residence time (infinity) in ICR mouse at 5 mg/kg, iv by LC-MS/MS analysis; format: ADME, organism-based; design: dose 5 mg/kg, route intravenous; details: in vivo; outline: as §4
[9] = Metabolic stability in dog liver microsomes assessed as half life during phase 1 at 0.5 uM by LC-MS/MS analysis in presence of 3 mM NADPH and absence of UDPGA; format: ADME, Canis lupus familiaris; details: read-out: alphat1/2
Outline: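 Pooled liver microsomes (1 mg/ml) incubated with 0.5 µM substrate and 3 mM NADPH in 65 mM potassium phosphate, pH 7.4, 1% methanol, at 37°C. The phase I+II set also had 5 mM UDPGA, 5 mM D-saccharolactone, 50 µg/ml alamethicin and 3 mM MgCl2. Stopped at 10–90 min with cold acetonitrile plus internal standard. Parent remaining by LC-MS/MS relative to time 0. t1/2 from a two-parameter single exponential decay fit; n = 2–3.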

[10] = Volume of distribution at steady state in ICR mouse at 1 mg/kg, iv by LC-MS/MS analysis; format: ADME, organism-based; design: dose 1 mg/kg, route intravenous; details: in vivo, read-out: Vdss
Outline: (§5)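 Tail-vein injection in male ICR mice (5–6 weeks), vehicle 10% DMSO in PEG300. Serial terminal sampling of 3–4 mice per time point, with posterior vena cava blood. Plasma was acetonitrile-precipitated and measured by LC-MS/MS. Noncompartmental analysis of mean data: t1/2 = ln2/λz, CL = dose/AUC_inf, Vd_ss = CL × MRT_inf; n = 3/dose group.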

[11] = Cmax in ICR mouse at 15 mg/kg, po via gavage by LC-MS/MS analysis; format: ADME, organism-based; design: dose 15 mg/kg, route oral; details: in vivo; outline: as §4
[12] = Oral bioavailability in ICR mouse at 15 mg/kg via gavage after 30 mins by LC-MS/MS analysis; format: ADME, organism-based; details: in vivo
Outline: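 Male ICR mice (5–6 weeks, 20–25 g) dosed by gavage in 10% DMSO in PEG300. Three to four mice per time point were euthanized under isoflurane and blood taken from the posterior vena cava. Plasma was acetonitrile-precipitated and analysed by LC-MS/MS (MRM m/z 388.2→192). Tmax read by visual inspection. F = (AUC_oral × dose_iv)/(AUC_iv × dose_oral), with AUC_inf by trapezoidal rule; n = 3/dose group.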

[13] = Terminal half life in ICR mouse at 5 mg/kg, ip by LC-MS/MS analysis; format: ADME, organism-based; design: dose 5 mg/kg, route intraperitoneal; details: in vivo, read-out: beta t1/2 (converted); outline: as §3
[14] = Retention time of the compound at 0.5 uM by LC-MS/MS analysis; format: physicochemical
Outline: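 After a 2 h incubation at 37°C with liver microsomes (1 mg/ml protein, 3 mM NADPH, 0.5 μM substrate, pH 7.4 phosphate buffer), samples were quenched with acetonitrile and centrifuged. Supernatant separated on a C18 column (15 min run, linear gradient 100% A to 100% B over 7 min) with LC-MS/MS ion trap detection.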

[15] = Terminal half life in ICR mouse at 15 mg/kg, ip by LC-MS/MS analysis; format: ADME, organism-based; design: dose 15 mg/kg, route intraperitoneal; details: in vivo, read-out: beta t1/2 (converted); outline: as §3
[16] = AUC (infinity) in ICR mouse at 5 mg/kg, po via gavage by LC-MS/MS analysis; format: ADME, organism-based; design: time infinity, dose 5 mg/kg, route oral; details: plasma; outline: as §4
[17] = Drug level in monkey liver microsomes assessed as compound retention time treated with 0.5 uM I-387 after 2 hrs by LC-MS/MS analysis; format: ADME, Macaca mulatta; details: rhesus monkey; outline: as §2
[18] = Metabolic stability in dog liver microsomes assessed as half life during phase 1 and 2 at 0.5 uM by LC-MS/MS analysis in presence of 3 mM NADPH and […] UDPGA; format: ADME, Canis lupus familiaris; details: read-out: alphat1/2
Liver microsome [19] = test: Drug level in rat liver microsomes assessed as compound retention time treated with 0.5 uM I-387 after 2 hrs by LC-MS/MS analysis; format: ADME; outline: as §2
[20] = Metabolic stability in rat liver microsomes assessed as half life during phase 1 at 0.5 uM by LC-MS/MS analysis in presence of 3 mM NADPH and absence of UDPGA; format: ADME; details: read-out: alphat1/2; outline: as §1
[21] = AUC (infinity) in ICR mouse at 1 mg/kg, ip by LC-MS/MS analysis; format: ADME, organism-based; design: time infinity, dose 1 mg/kg, route intraperitoneal; details: plasma; outline: as §4
[22] = Cmax in ICR mouse at 15 mg/kg, iv by LC-MS/MS analysis; format: ADME, organism-based; design: dose 15 mg/kg, route intravenous; details: in vivo; outline: as §4
[23] = Volume of distribution at steady state in ICR mouse at 5 mg/kg, iv by LC-MS/MS analysis; format: ADME, organism-based; design: dose 5 mg/kg, route intravenous; details: in vivo, read-out: Vdss; outline: as §5
[24] = Terminal half life in ICR mouse at 1 mg/kg, iv by LC-MS/MS analysis; format: ADME, organism-based; design: dose 1 mg/kg, route intravenous; details: in vivo, read-out: beta t1/2 (converted); outline: as §5

- half-life at 0.5 µM [1]: 15 min
- Drug metabolism (Liver microsome [2]): metabolite_detected
- Tmax [3]: 10 min
- half-life [4]: 522 min
- Tmax [5]: 5 min
- Cmax [6]: 250 ng/mL
- Cmax [7]: 550 ng/mL
- MRT inf [8]: 198 min
- half-life at 0.5 µM [9]: 29 min
- Vd [10]: 5.3 L/kg
- Cmax [11]: 260 ng/mL
- bioavailability [12]: 8%
- half-life [13]: 294 min
- Retention_time [14]: 11.3 min
- half-life [15]: 498 min
- AUC(0-inf) [16]: 517 ng·h/mL
- Retention_time [17]: 11.3 min
- half-life at 0.5 µM [18]: 33 min
- Retention_time (Liver microsome [19]): 11.3 min
- half-life at 0.5 µM [20]: 42 min
- AUC(0-inf) [21]: 400 ng·h/mL
- Cmax [22]: 7530 ng/mL
- Vd [23]: 3.8 L/kg
- half-life [24]: 420 min
Structure (SMILES): COc1cc(C(=O)c2cccc(-c3cc4ccccc4[nH]3)c2)cc(OC)c1OC
